Bioassay records from PubChem.
KCNK3 block = human KCNK3 channel inhibition, primary screen | O14649 | CHO-KCNK3 thallium flux, FluxOR fluorescence; hits give low values | B-score at 10 µM | 340,000 tested, 0.84% active;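 active = B-score under library mean minus 4 SD, starting fluorescence ratio at most library mean plus 5 SD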;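 also: more negative B-score means stronger inhibition of thallium flux through KCNK3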
hERG rescue = shields human hERG channel from block by proarrhythmic agents. CHO-hERG, FluxOR thallium flux, dofetilide IC70 present. activation (rescue from dofetilide block), less the hit threshold, % at 10 µM. 310,000 tested, 0.51% active. AID 1511;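 active = activation above the mean of controls blocked by dofetilide plus 5 SD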;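 also: thallium influx through hERG after potassium depolarization seen as dye fluorescence rise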
KCNK9 inh = human KCNK9 channel inhibition; Q9NPC2; HEK293 KCNK9, FluxOR thallium flux fluorescence; hits give low values; B-score at 10 µM; 310,000 tested, 1.2% active; AID 488922;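 active = ratio B-score over 3 SD below the library mean, with starting fluorescence within 5 SD of its mean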;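 also: negative B-score means less thallium flux so channel inhibition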
KCC2 mod = modulates chloride dependent transport by human KCC2; Q9H2X9; KCC2 cells, thallium flux FluoZin-2 fluorescence; B-score of Tl+ flux slope (higher = more flux/activation; lower = inhibition) at 10 µM; 190,000 tested, 2.2% active; AID 1456;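 active = thallium flux slope and its plate-corrected score both differing from the plate sample mean at a set confidence after two filtering rounds, in either direction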;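 also: slope of fluorescence scaled to starting intensity during 10 to 20 s after thallium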
Target sequence (Q9H2X9 whole entry, looked up): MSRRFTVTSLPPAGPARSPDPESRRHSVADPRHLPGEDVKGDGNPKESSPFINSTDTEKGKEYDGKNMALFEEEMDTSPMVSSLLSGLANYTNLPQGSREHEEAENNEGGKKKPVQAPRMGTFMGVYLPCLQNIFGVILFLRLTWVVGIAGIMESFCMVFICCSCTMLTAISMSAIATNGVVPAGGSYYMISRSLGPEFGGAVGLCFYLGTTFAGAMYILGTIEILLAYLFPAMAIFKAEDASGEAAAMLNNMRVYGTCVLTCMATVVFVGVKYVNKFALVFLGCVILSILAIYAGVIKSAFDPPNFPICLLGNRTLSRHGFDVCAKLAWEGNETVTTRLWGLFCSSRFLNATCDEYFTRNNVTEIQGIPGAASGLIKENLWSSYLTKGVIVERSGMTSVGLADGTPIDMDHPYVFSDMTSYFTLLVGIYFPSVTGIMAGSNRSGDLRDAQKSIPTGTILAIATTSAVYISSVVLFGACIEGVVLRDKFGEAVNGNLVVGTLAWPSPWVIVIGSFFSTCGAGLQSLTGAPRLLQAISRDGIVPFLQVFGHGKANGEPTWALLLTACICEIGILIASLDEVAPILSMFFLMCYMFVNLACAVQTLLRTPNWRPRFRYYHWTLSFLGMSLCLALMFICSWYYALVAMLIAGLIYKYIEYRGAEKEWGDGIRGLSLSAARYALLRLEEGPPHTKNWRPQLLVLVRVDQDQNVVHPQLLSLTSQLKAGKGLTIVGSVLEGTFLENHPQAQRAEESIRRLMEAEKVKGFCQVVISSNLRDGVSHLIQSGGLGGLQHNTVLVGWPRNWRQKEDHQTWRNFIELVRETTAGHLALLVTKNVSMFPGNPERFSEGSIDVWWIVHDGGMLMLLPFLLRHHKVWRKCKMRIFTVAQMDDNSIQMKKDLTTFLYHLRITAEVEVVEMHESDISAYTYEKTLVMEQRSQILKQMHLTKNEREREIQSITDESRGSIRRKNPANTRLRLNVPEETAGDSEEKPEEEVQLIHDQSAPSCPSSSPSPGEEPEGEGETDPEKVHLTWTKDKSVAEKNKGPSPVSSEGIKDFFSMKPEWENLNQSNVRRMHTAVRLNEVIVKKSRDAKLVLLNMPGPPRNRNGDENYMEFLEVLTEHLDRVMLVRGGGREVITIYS
KCNQ1 act = potentiators or activators of human KCNQ1 potassium channel; P51787; CHO-K1 KCNQ1, thallium flux FluxOR fluorescence; hits give high values; B-score at 10 µM; 310,000 tested, 0.35% active;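 active = fluorescence ratio B-score, a plate-corrected score, at least three library SD, with initial intensity B-score within 5 SD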
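Assay system: CHO-K1 cells stably expressing KCNQ1; Medium: assay buffer with matched DMSO; Also added: K+/Tl+ depolarizing stimulus; Dosing: single dose; Timing: dye 90 min, compound 20 min, room temperature; Measured by: kinetic FluxOR thallium fluorescence, 10-s 1-Hz baseline, 110-s post-stimulus read; Read-out: peak-minus-minimum fluorescence over initial fluorescence, negative-control normalized, B-scored.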
KCNQ1 block = human KCNQ1 channel inhibition; CHO-K1 KCNQ1, FluxOR thallium flux fluorescence; hits give high values; 310,000 tested, 1.3% active; B-score at 10 µM; AID 2642;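 active = compounds whose thallium flux B-score, printed positive for inhibition, exceeds three library SD while starting fluorescence stays within three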;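 also: channel opened by potassium depolarization with thallium stimulus after 20 min compound exposure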
KCNQ1 inh valid = reconfirmed blocker of the human KCNQ1 potassium channel; KCNQ1 cell line, FluxOR thallium flux fluorescence; shares compounds with KCNQ1 block; AID 588353; inhibition, % at 10 µM; 1,600 tested, 93% active;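 active = primary screen active, with duplicate mean exceeding buffer control mean plus 3 SD of buffer wells, cut at about 28% in these data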;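 also: 0% = buffer control ratio and 100% = XE991 inhibitor control ratio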
CHO KCNQ1 ctr = activity in parental CHO cells lacking KCNQ1; shares compounds with KCNQ1 block; fluorescence ratio (Tl flux) at 10 µM; parental CHO-K1, FluxOR thallium flux fluorescence ratio; hits give low values; zero means no signal rise above baseline; AID 588366; 1,600 tested, 21% active;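 active = mean of duplicate thallium-flux fluorescence ratios in parental host cells more than 5 SD below the buffer control mean, cut at about 0.38 in these data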;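 also: ratio is peak minus minimum fluorescence divided by baseline fluorescence; actives read low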
KCNQ1 ephys val = human KCNQ1 inhibition validated by electrophysiology. 490 tested, 20% active. shares compounds with KCNQ1 block. KCNQ1-CHO cells, automated patch clamp current. calls only at 10 µM;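 active = KCNQ1 current drop exceeding 3 SD of negative control wells, seen in both duplicate runs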;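 also: steady state current during a 2 s step from -80 to +40 mV; negative values mean current inhibition and positive values mean potentiation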
KCNQ2 inh = rat KCNQ2 inhibition in KCNQ1 inhibitor specificity screen. AID 651746. inhibition, % at 10 µM. shares compounds with KCNQ1 block. KCNQ2 cells, FluxOR thallium flux fluorescence. 1,600 tested, 71% active;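 active = mean percent inhibition of the KCNQ2 thallium signal more than 5 SD above the buffer-only control wells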;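 also: KCNQ2 expressed in CHO cells; 0% = buffer control wells and 100% = XE-991 inhibitor control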
KCNQ1-KCNE1 inh = human KCNQ1/KCNE1 inhibition in KCNQ1 specificity screen; shares compounds with KCNQ1 block; KCNQ1/KCNE1 cells, FluxOR thallium flux fluorescence; inhibition, % at 10 µM; 1,600 tested, 77% active; AID 652147;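 active = mean percent inhibition of duplicate wells above the buffer-only control mean plus 3 SD of those controls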;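 also: 0% = buffer only wells and 100% = XE-991 inhibitor control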
KCNK9 inh conf = human KCNK9 inhibitor confirmation. shares compounds with KCNK9 inh. HEK293 KCNK9 cells, FluxOR thallium flux fluorescence. inhibition, % at 10 µM. 4,900 tested, 43% active;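 active = thallium signal inhibited by more than 5 SD of the compound-free buffer control wells, on both duplicate plates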;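 also: 0% = assay buffer control wells without compound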
Kir21 sel = tests whether KCNK9 modulators also affect mouse Kir2.1 | inhibition, % at 10 µM | shares compounds with KCNK9 inh | Kir2.1 cells, FluxOR thallium flux fluorescence | AID 492993 | 4,900 tested, 4% active;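 active = thallium signal drop more than 5 SD beyond the mean of the no-compound control wells, seen in both duplicate plates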;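 also: signal is fluorescence rise after thallium addition divided by baseline fluorescence; plate controls were assay buffer only for no effect and full block by chlorpromazine control for full effect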
KCNK9 uninduced = second counter-screen for KCNK9 modulators: effect in non-induced cells. shares compounds with KCNK9 inh. non-induced KCNK9-HEK293, FluxOR thallium flux. inhibition, % at 10 µM. 4,900 tested, 40% active. AID 492997;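 active = thallium signal drop beyond 5 SD of the untreated control mean, on both duplicate plates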;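 also: plate controls were buffer only IC0 wells for no effect and SID17386958 at its maximal inhibitory level for full effect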
KCNK3 inh conf = human KCNK3 channel inhibition, confirmation assay. shares compounds with KCNK3 block. CHO-KCNK3 thallium flux, FluxOR fluorescence; 0% buffer, 100% carvedilol maximal block. ratio percent of control, % at 10 µM. 2,400 tested, 99% active;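 active = ratio percent of control, averaged over triplicates, above buffer control mean plus 5 SD, cut at about 64% in these data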;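 also: ratio is the fluorescence rise from min to max over baseline after thallium stimulus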
KCNK3 noninduced = counter-screen for KCNK3 inhibitors: effect in non-induced cells. shares compounds with KCNK3 block. non-induced KCNK3 parental cells, FluxOR thallium flux; hits give low values. thallium flux ratio (lower = more inhibition) at 10 µM. 2,400 tested, 40% active. AID 651747;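 active = thallium flux ratio, averaged over three wells, more than 5 SD below the buffer control mean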;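 also: host cells are CHO cells without KCNK3 induction; ratio is peak minus trough fluorescence over baseline then normalized to buffer controls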
Starred values were filed as active, the others as inactive; i = inactive; . = no result given; + = active, no number. Compounds with a hit are over-represented: about 4.1% of the library has one in this group of screens.

SMILES	KCNK3 block	hERG rescue	KCNK9 inh	KCC2 mod	KCNQ1 act	KCNQ1 block	KCNQ1 inh valid	CHO KCNQ1 ctr	KCNQ2 inh	KCNQ1-KCNE1 inh	KCNK3 inh conf	KCNK3 noninduced	others
CC(=O)NC(=S)Nc1ccc(NC(=S)NC(=O)c2cccs2)cc1	i	-2	i	.	i	i	.	.	.	.	.	.
c1ccc(COc2ccc(CNCc3cccs3)cc2)cc1	i	-14	i	.	i	i	.	.	.	.	.	.
Cc1cccc(C)c1OCC(O)Cn1c2ccccc2c2ccccc21 (stereo not drawn)	-11*	-16	i	1.1	i	11*	0	0.46	75%*	i	116*	i
Cc1cccc(N(CC(=O)NC(C)(C)C)C(=O)CNC(=O)c2cccs2)c1C	i	-12	i	0.46	i	i	.	.	.	.	.	.
COc1ccc(-c2noc(C3CCCN(C(=O)c4cccc(C)c4)C3)n2)cc1 (stereo not drawn)	i	-4	i	.	i	i	.	.	.	.	.	.	KCNK9 inh conf=i;Kir21 sel=i;KCNK9 uninduced=i
Cn1c(N2CCN(C(c3ccccc3)c3ccccc3)CC2)nc2ccccc21	-13*	-15	-14*	.	i	12*	142*	0.39	142%*	+	117*	0.16*	KCNQ1 ephys val=i;KCNK9 inh conf=84%*;Kir21 sel=i;KCNK9 uninduced=i
CCOC(=O)c1c(-c2ccccc2)csc1NC(=S)N(CC)CC	i	-11	-8.2*	-0.77	i	7*	126*	0.49	106%*	145%*	.	.	KCNQ1 ephys val=i;KCNK9 inh conf=46%*;Kir21 sel=i;KCNK9 uninduced=28%*
COc1ccccc1N1CCN(Cc2cc3c(cc2Br)OCCO3)CC1	i	-8	i	.	i	i	.	.	.	.	.	.	KCNK9 inh conf=i;Kir21 sel=i;KCNK9 uninduced=i
O=C(N/N=C\c1ccc(Cl)cc1)c1sccc1-n1cccc1	i	-12	i	-0.065	i	i	.	.	.	.	.	.
CCOc1ccc(N(CC(=O)Nc2ccc(C)c(C)c2)S(=O)(=O)c2c(C)noc2C)cc1	-9.7*	-5	i	0.29	i	7*	96*	0.38	112%*	143%*	93*	i	KCNQ1 ephys val=i
Cc1ccsc1/C=N/NC(=O)c1ccc2c(c1)OCCO2	i	-12	i	0.54	i	i	.	.	.	.	.	.
O=C(Nc1cccc(S(=O)(=O)N2CCCCCC2)c1)C1CCN(C(=O)c2ccc(F)cc2)CC1	i	-17	i	.	i	i	.	.	.	.	.	.	KCNK9 inh conf=i;Kir21 sel=i;KCNK9 uninduced=i
CC(C)(C)C1CCc2onc(C(=O)NCc3ccc(F)cc3)c2C1 (stereo not drawn)	i	-9	i	-0.66	i	i	.	.	.	.	.	.	KCNK9 inh conf=i;Kir21 sel=i;KCNK9 uninduced=i
CC1CCCCN1C(=S)NC(=O)c1ccco1 (stereo not drawn)	i	.	.	.	.	.	.	.	.	.	.	.
COC(=O)C1C(c2ccccc2)C(C(=O)OCc2ccco2)C1c1ccccc1 (stereo not drawn)	-11*	-25	-8.3*	-0.11	i	6*	95*	0.36*	111%*	164%*	116*	0.15*	KCNK9 inh conf=44%*;Kir21 sel=i;KCNK9 uninduced=24%*
COc1ccc2[nH]c3c(N4CCc5ccccc5C4)ncnc3c2c1	-8.7*	-22	i	-0.97	i	11*	143*	0.25*	115%*	+	130*	0.12*
CC(C)c1ccc2c(c1)C1(NN=C(c3ccccc3)S1)C(=O)N2 (stereo not drawn)	-12*	-22	i	0.0027	i	18*	68*	0.35*	78%*	42%*	138*	0.095*
CC(C)OCCCNc1nc(-c2ccccc2)nc2ccccc12	-10*	-24	i	.	i	7*	88*	0.48	117%*	152%*	123*	i	KCNQ1 ephys val=i
Oc1c(Br)cc(Br)c(/C=N/n2c(-c3ccccc3)n[nH]c2=S)c1Br	i	-6	i	.	i	7*	83*	0.45	i	i	.	.	KCNK9 inh conf=i;Kir21 sel=i;KCNK9 uninduced=i
COc1ccc(Nc2nc(-c3cccc(OC)c3O)nc3ccccc23)cc1	-9.9*	-4	i	.	i	7*	168*	0.3*	116%*	+	133*	0.15*
CNc1nc(SCc2ccc(C)cc2)nc2c1CCCC2	-11*	-9	i	.	i	10*	130*	0.44	101%*	102%*	134*	0.15*	KCNQ1 ephys val=i
Cc1ccc(CSCCNC(=O)CN(c2cc(C)ccc2C)S(C)(=O)=O)cc1	i	-15	i	-0.43	i	i	.	.	.	.	.	.	KCNK9 inh conf=i;Kir21 sel=i;KCNK9 uninduced=i
O=C(Nc1ccc(Cl)c(Cl)c1)c1ccc(Cn2cc(Cl)cn2)cc1	-12*	-7	i	-0.07	i	8*	112*	0.43	105%*	112%*	109*	i	KCNQ1 ephys val=i
O=C(c1cccs1)N1CCCC(N2CCN(c3cccc(C(F)(F)F)c3)CC2)C1 (stereo not drawn)	i	-17	i	.	i	i	.	.	.	.	.	.	KCNK9 inh conf=i;Kir21 sel=i;KCNK9 uninduced=i
O=C(Cc1ccc(Br)cc1)OCC(=O)N1CCc2ccccc2C1	i	-2	i	-1.7	i	i	.	.	.	.	.	.	KCNK9 inh conf=i;Kir21 sel=i;KCNK9 uninduced=i
